CSC inhib = cancer stem cell inhibition | cancer stem cell-like cells viability, luminescence | AID 2717 | inhibition, % at 7.5 µM | hit rate 1.1% among 300,000; in the data active = inhibition above about 75%; inconclusive = no clear call, values can overlap the other calls; tested in HMLE shEcad cells
Calb FLC = affects C. albicans growth with fluconazole. growth inhibition, % (test concentration not listed). hit rate 0.57% among 300,000. C. albicans CaCi-2 (fluconazole-resistant clinical isolate) + fluconazole, Alamar Blue growth, 48 h;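 active = growth inhibition above about 58% in most replicates, limit read from the data, passing the limit was not always enough; inconclusive = exactly half the replicates above a set limit; inactive = most replicates below a set limit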;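 also: all wells also contain fluconazole at 8 µg/ml as a sub-toxic cotreatment; 0% = median of DMSO wells and 100% = median of geldanamycin control wells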
SKKanGAS inh = inhibitors of SKKanGAS S. pyogenes growth in kanamycin (SK-promoter or general growth effect) | inhibition, % at 7.5 µM | BacTiter-Glo, 6 h | hit rate 1.3% among 300,000;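 active = mean replicate score, as percent of positive control median, at least 50; inconclusive = mean below 50 but one replicate at or above 50; inactive = mean and every replicate below 50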;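 also: strain carries kanamycin resistance gene driven by streptokinase promoter and grows in 40 µg/ml kanamycin; loss of luminescence reflects streptokinase promoter inhibition or plain growth inhibition; 0% = median of DMSO wells and 100% = positive control at its reference dose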
Mdm2 MdmX PPI = human Mdm2/MdmX binding inhibition; O15151+Q00987; AID 485346; inhibition, % at 8 µM; SaOS-2 split-luciferase Mdm2/MdmX complementation, luminescence; hit rate 3% among 330,000;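 active = inhibition of at least 50% at 8 µM in the primary screen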
Target sequence (O15151 whole entry, looked up): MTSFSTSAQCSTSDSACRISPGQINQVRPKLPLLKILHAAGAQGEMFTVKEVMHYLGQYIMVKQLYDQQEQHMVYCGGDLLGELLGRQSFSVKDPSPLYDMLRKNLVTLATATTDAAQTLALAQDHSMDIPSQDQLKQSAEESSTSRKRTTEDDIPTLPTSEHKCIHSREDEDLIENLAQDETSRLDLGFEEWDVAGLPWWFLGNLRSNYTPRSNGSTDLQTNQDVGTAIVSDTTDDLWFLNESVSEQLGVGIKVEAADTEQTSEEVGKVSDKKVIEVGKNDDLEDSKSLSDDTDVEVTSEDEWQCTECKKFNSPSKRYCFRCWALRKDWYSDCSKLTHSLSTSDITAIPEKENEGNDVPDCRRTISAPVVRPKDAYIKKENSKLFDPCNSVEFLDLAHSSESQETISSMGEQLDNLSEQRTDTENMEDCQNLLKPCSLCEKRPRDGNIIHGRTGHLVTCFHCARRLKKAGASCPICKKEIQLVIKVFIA
Target sequence (Q00987 whole entry, looked up): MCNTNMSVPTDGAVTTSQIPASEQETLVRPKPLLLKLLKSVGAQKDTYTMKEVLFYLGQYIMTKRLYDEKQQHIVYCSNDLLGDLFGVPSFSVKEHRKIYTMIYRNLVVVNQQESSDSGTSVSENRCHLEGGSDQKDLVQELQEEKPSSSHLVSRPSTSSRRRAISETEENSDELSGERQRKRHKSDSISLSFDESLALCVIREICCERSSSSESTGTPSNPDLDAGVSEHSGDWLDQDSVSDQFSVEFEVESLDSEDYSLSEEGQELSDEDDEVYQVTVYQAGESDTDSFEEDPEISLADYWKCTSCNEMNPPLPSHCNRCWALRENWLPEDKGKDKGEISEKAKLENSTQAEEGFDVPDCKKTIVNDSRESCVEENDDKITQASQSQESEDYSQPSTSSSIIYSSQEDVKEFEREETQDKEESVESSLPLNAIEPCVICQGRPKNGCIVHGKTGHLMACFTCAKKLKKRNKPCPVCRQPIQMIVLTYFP
T cruzi repl = blocks replication of Trypanosoma cruzi | T. cruzi beta-gal in NIH3T3, luminescence, 90 h | AID 1885 | inhibition, % (test concentration not listed) | hit rate 1.4% among 300,000;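 active = mean inhibition across valid replicates above about 55%, limit read from the data; inconclusive = mean below that limit but half or more replicates reach it; inactive = mean below it, under half of replicates reach it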;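 also: signal also drops with host cell toxicity which is not excluded here; 0% = plate median of DMSO wells and 100% = zero luminescence signal; higher percent means less beta-gal luminescence so fewer parasites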
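compound dosing = single 50 nL compound addition per well in DMSO | material = NIH/3T3 host cells with β-galactosidase reporter T. cruzi | input = 5,000 host fibroblasts per well | timing = ≥90 h infection period, 3 h prior cell attachment | read-out basis = percent inhibition of parasite-derived β-gal signal | detection = GalScreen β-gal luminescence, detergent lysis, 60 min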
Beta apoptosis = beta cell apoptosis inhibition. hit rate 0.8% among 300,000. AID 435005. INS-1E cytokine-induced death, ATP luminescence, 48 h; percent of positive-control rescue, neutral wells zero. protection from apoptosis, % (concentration not given with the values);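 active = Every replicate reaches about 75%, or at least half do and their mean reaches it too, limit read from the data; inconclusive = At least half of replicates reach the limit but their mean does not; inactive = Under half of replicates reach the limit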;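 also: 0% = cytokine-treated negative control wells and 100% = positive control rescue; higher means more ATP so stronger rescue from cytokine killing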
An asterisk follows results filed as active. Rows were chosen to be rich in hits. Some 5.7% of all compounds tested hit in one or more screens of this group.

CCCCNC(=O)Oc1ccc(C(=O)N2c3ccccc3NC(=O)C2C)cc1 (configuration not stated) was read as CSC inhib -3, Calb FLC -7, SKKanGAS inh -4, Mdm2 MdmX PPI -8, T cruzi repl 8 and Beta apoptosis -4.
For COc1cccc(OCCCn2cc(/C=C3/C(=N)N4C=C(C)SC4=NC3=O)c3ccccc32)c1 the results were CSC inhib 13, Calb FLC -20, SKKanGAS inh 21, Mdm2 MdmX PPI 48, T cruzi repl 57* and Beta apoptosis 7.
For CC(C)(C)C1CCC(OCC(O)CN2CCN(Cc3ccccc3)CC2)CC1 (configuration not stated) the results were CSC inhib 64, Calb FLC 2, SKKanGAS inh -3, Mdm2 MdmX PPI 22, T cruzi repl 57* and Beta apoptosis 1.
For CC1(c2nnc(Cc3ccccc3)o2)CC(c2cccc(Cl)c2)=NO1 (configuration not stated) the results were CSC inhib 1, Calb FLC 0, SKKanGAS inh -2, Mdm2 MdmX PPI 27, T cruzi repl -6 and Beta apoptosis -10.
Screening COc1ccc(N2CCN(C(=O)Cc3csc(NC(=O)Nc4ccccc4OC)n3)CC2)cc1 returned Calb FLC -10, SKKanGAS inh 66*, Mdm2 MdmX PPI 25, T cruzi repl -5 and Beta apoptosis 6.
Cc1ccccc1NC(=S)N1CCCC(c2nc3ccccc3[nH]2)C1 (configuration not stated) was read as CSC inhib -9, Calb FLC 9, SKKanGAS inh 1, Mdm2 MdmX PPI 8, T cruzi repl 72* and Beta apoptosis 0.
For COc1ccc(C2CC(=O)c3c(C)nc(N4CCN(Cc5ccccc5)CC4)nc3C2)cc1OC (configuration not stated) the results were CSC inhib 28, Calb FLC 9, SKKanGAS inh 13, Mdm2 MdmX PPI 25, T cruzi repl 55* and Beta apoptosis 9.
For COc1ccc(Cn2c(-c3ccc(OC)cc3)nc3ccccc32)cc1 the results were CSC inhib 5, Calb FLC -1, SKKanGAS inh 8, Mdm2 MdmX PPI 13, T cruzi repl 36 and Beta apoptosis 1.
Cc1ccnc(Sc2ccc([N+](=O)[O-])cc2[N+](=O)[O-])n1 was read as CSC inhib 1, Calb FLC 98*, SKKanGAS inh -1, Mdm2 MdmX PPI 40, T cruzi repl 29 and Beta apoptosis -2.
For CCOCCCN(C)C1CCN(C(=O)c2oc3ccccc3c2NC(=O)c2cccc([N+](=O)[O-])c2)CC1 the results were CSC inhib -7, Calb FLC -1, SKKanGAS inh 1, Mdm2 MdmX PPI 26, T cruzi repl 0 and Beta apoptosis -1.
Cc1ccnc(NS(=O)(=O)c2cnc(Cl)c(Br)c2)c1 was read as CSC inhib -4, Calb FLC -3, SKKanGAS inh 0, Mdm2 MdmX PPI 5, T cruzi repl -5 and Beta apoptosis 1.
Screening COc1ccccc1CNc1ccc2c(c1)CCC2 returned CSC inhib 7, Calb FLC -4, SKKanGAS inh 9, Mdm2 MdmX PPI -12, T cruzi repl 55* and Beta apoptosis 17.
Screening O=C(NNc1c2ccccc2nc2ccccc12)c1ccc(O)cc1O returned CSC inhib 19, Calb FLC -7, SKKanGAS inh 51*, Mdm2 MdmX PPI -5, T cruzi repl -1 and Beta apoptosis 17.
Screening COc1cc(CSc2nnnn2-c2ccc(C)cc2)cc(OC)c1OC returned CSC inhib -12, Calb FLC 10, SKKanGAS inh -1, Mdm2 MdmX PPI 37, T cruzi repl -37 and Beta apoptosis 102*.
`NC(=S)N/N=C/c1ccccc1` gave CSC inhib 0, Calb FLC 9, SKKanGAS inh -4, Mdm2 MdmX PPI -20, T cruzi repl -1 and Beta apoptosis -6.
O=C(/C=C/c1cccc([N+](=O)[O-])c1)c1ccc([N+](=O)[O-])o1 was read as CSC inhib 42, Calb FLC 2, SKKanGAS inh 86*, T cruzi repl 56* and Beta apoptosis 133*.
`CC1(C)CC(=O)c2c(O)cc(OCC(=O)Nc3ccc(S(N)(=O)=O)cc3)cc2O1` gave CSC inhib -7, Calb FLC -2, SKKanGAS inh -2, Mdm2 MdmX PPI 4, T cruzi repl -5 and Beta apoptosis -6.
`CC1(C)CC(NC(=O)c2cc(S(=O)(=O)N3CCOCC3)c(Cl)cc2Cl)CC(C)(C)N1` gave CSC inhib 27, Calb FLC -4, SKKanGAS inh -8, Mdm2 MdmX PPI 13, T cruzi repl -2 and Beta apoptosis -5.
